Calls of active or inactive are those of the source. The calls are words filed in the database; no cut-off is given here.
Legend:
Cyberlindnera jadinii [1] = assay: Antifungal activity against Candida utilis ATCC 9950 at 1.2 mol by disk diffusion method; type: functional
How it was run: (§1)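 Compound dissolved in MeOH, applied to a 6 mm filter-paper disk and air-dried. Disk placed on an agar plate overgrown with the test organism. Growth-inhibition zone measured from the outer edge of the disk.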

Escherichia coli [2] = assay: Antibacterial activity against Escherichia coli ATCC 11775 at 1.2 mol by disk diffusion method; type: functional; how it was run: as §1
Micrococcus luteus [3] = assay: Antibacterial activity against Micrococcus luteus ATCC 49732 at 1.2 mol by disk diffusion method; type: functional; how it was run: as §1
Saccharomyces cerevisiae [4] = assay: Antifungal activity against Saccharomyces cerevisiae ATCC 9763 at 1.2 mol by disk diffusion method; type: functional; how it was run: as §1
Micrococcus luteus [5] = assay: Antibacterial activity against Micrococcus luteus ATCC 49732 at 0.9 mol by disk diffusion method; type: functional, organism-based; how it was run: as §1
Escherichia coli [6] = assay: Antibacterial activity against Escherichia coli ATCC 11775 at 0.9 mol by disk diffusion method; type: functional, organism-based; how it was run: as §1
Saccharomyces cerevisiae [7] = assay: Antifungal activity against Saccharomyces cerevisiae ATCC 9763 at 0.9 mol by disk diffusion method; type: functional, organism-based; how it was run: as §1
Cyberlindnera jadinii [8] = assay: Antifungal activity against Candida utilis ATCC 9950 at 0.9 mol by disk diffusion method; type: functional, organism-based; how it was run: as §1
Saccharomyces cerevisiae [9] = assay: Antifungal activity against Saccharomyces cerevisiae ATCC 9763 at 1.3 mol by disk diffusion method; type: functional; how it was run: as §1
Cyberlindnera jadinii [10] = assay: Antifungal activity against Candida utilis ATCC 9950 at 1.3 mol by disk diffusion method; type: functional; how it was run: as §1
Micrococcus luteus [11] = assay: Antibacterial activity against Micrococcus luteus ATCC 49732 at 1.3 mol by disk diffusion method; type: functional; how it was run: as §1
Escherichia coli [12] = assay: Antibacterial activity against Escherichia coli ATCC 11775 at 1.3 mol by disk diffusion method; type: functional; how it was run: as §1
Saccharomyces cerevisiae [13] = assay: Antifungal activity against Saccharomyces cerevisiae ATCC 9763 at 1.5 mol by disk diffusion method; type: functional; how it was run: as §1
Cyberlindnera jadinii [14] = assay: Antifungal activity against Candida utilis ATCC 9950 at 1.5 mol by disk diffusion method; type: functional; how it was run: as §1
Escherichia coli [15] = assay: Antibacterial activity against Escherichia coli ATCC 11775 at 1.5 mol by disk diffusion method; type: functional; how it was run: as §1
Micrococcus luteus [16] = assay: Antibacterial activity against Micrococcus luteus ATCC 49732 at 1.5 mol by disk diffusion method; type: functional; how it was run: as §1
Escherichia coli [17] = assay: Antibacterial activity against Escherichia coli ATCC 11775 at 0.7 mol by disk diffusion method; type: functional, organism-based; how it was run: as §1
Cyberlindnera jadinii [18] = assay: Antifungal activity against Candida utilis ATCC 9950 at 0.7 mol by disk diffusion method; type: functional, organism-based; how it was run: as §1
Saccharomyces cerevisiae [19] = assay: Antifungal activity against Saccharomyces cerevisiae ATCC 9763 at 0.7 mol by disk diffusion method; type: functional, organism-based; how it was run: as §1
Micrococcus luteus [20] = assay: Antibacterial activity against Micrococcus luteus ATCC 49732 at 0.7 mol by disk diffusion method; type: functional, organism-based; how it was run: as §1
Cyberlindnera jadinii [21] = assay: Antifungal activity against Candida utilis ATCC 9950 at 1.4 mol by disk diffusion method; type: functional; how it was run: as §1

Q: For CC(C)=CCc1cc(Br)c2c(c1O)[C@]1(CC=C(C)C)CCN(C)[C@@H]1N2 [FLUSTRAMINE L], which “inhibition zone (IZ)” value (Cyberlindnera jadinii [1]) is on record?
A: Its value is 30 mm.

Q: And the “inhibition zone (IZ)” value (Escherichia coli [2])?
A: Its value is 24 mm.

Q: And the “inhibition zone (IZ)” value (Micrococcus luteus [3])?
A: The value was 25 mm.

Q: And the “inhibition zone (IZ)” value (Saccharomyces cerevisiae [4])?
A: Its value is 20 mm.

Q: Which “inhibition zone (IZ)” value (Micrococcus luteus [5]) does the source give for C=CC(C)(C)[C@@]12CCN(C)[C@@H]1N(CN1c3cc(Br)ccc3[C@]3(C(C)(C)C=C)CCN(C)[C@H]13)c1cc(Br)ccc12 here?
A: The value was “inactive”.

Q: And the “inhibition zone (IZ)” value (Escherichia coli [6])?
A: The value was “inactive”.

Q: And the “inhibition zone (IZ)” value (Saccharomyces cerevisiae [7])?
A: Its value is “inactive”.

Q: What about the “inhibition zone (IZ)” value (Cyberlindnera jadinii [8]) of the same molecule?
A: The value was “inactive”.

Q: How did the “inhibition zone (IZ)” value (Saccharomyces cerevisiae [9]) turn out when CC(C)=CCC/C(C)=C/C[C@@]12CCN(C)[C@@H]1Nc1cccc(O)c12 [DEBROMOFLUSTRAMINE H] was run?
A: The value was 16 mm.

Q: And the “inhibition zone (IZ)” value (Cyberlindnera jadinii [10])?
A: The value was 28 mm.

Q: What about the “inhibition zone (IZ)” value (Micrococcus luteus [11]) of the same molecule?
A: Its value is 23 mm.

Q: What about the “inhibition zone (IZ)” value (Escherichia coli [12]) of the same molecule?
A: Its value is 22 mm.

Q: How did the “inhibition zone (IZ)” value (Saccharomyces cerevisiae [13]) turn out when CC(C)=CC[C@@]12CCN(C)[C@@H]1Nc1c(Br)ccc(O)c12 [FLUSTRAMINE I] was run?
A: Its value is 15 mm.

Q: What about the “inhibition zone (IZ)” value (Cyberlindnera jadinii [14]) of the same molecule?
A: Its value is 29 mm.

Q: What about the “inhibition zone (IZ)” value (Escherichia coli [15]) of the same molecule?
A: The value was 25 mm.

Q: And the “inhibition zone (IZ)” value (Micrococcus luteus [16])?
A: The value was 29 mm.

Q: Which results are given for C=CC(C)(C)[C@@]12CCN(C)[C@@H]1N(Cc1cc(Br)c3c(c1O)[C@]1(C/C=C(\C)CCC=C(C)C)CCN(C)[C@@H]1N3)c1cc(Br)ccc12?
A: inhibition zone (IZ) (Escherichia coli [17]): inactive; inhibition zone (IZ) (Cyberlindnera jadinii [18]): inactive; inhibition zone (IZ) (Saccharomyces cerevisiae [19]): inactive; inhibition zone (IZ) (Micrococcus luteus [20]): inactive

Q: How did the “inhibition zone (IZ)” value (Cyberlindnera jadinii [21]) turn out when C=CC(C)(C)[C@@]12CCN(C)[C@@H]1N(C(C)=O)c1cc(Br)ccc12 [FLUSTRAMINE F] was run?
A: The value was 18 mm.

Source: ChEMBL document CHEMBL1154319, “Further studies on the chemistry of the flustra alkaloids from the bryozoan Flustra foliacea” (2009)
